According to PMC4684756 (Nature immunology, 2015):
Entries after “also recorded” stand apart in the source; their conditions may differ.

Columns and labels:
[1] = target: p4B10 / H-2L^d mini-MHC m31r (murine); test: SPR
[2] = target: pCPA12 / H-2L^d mini-MHC m31r (murine); test: SPR
[3] = target: pCPB7 / H-2L^d mini-MHC m31r (murine); test: SPR
[4] = target: pCPB9 / H-2L^d mini-MHC m31r (murine); test: SPR
[5] = target: pCPC5 / H-2L^d mini-MHC m31r (murine); test: SPR
[6] = target: pCPE3 / H-2L^d mini-MHC m31r (murine); test: SPR
CD8+ 42F3 T cells = test: IL-2 release dose response of CD8+ 42F3 T cells to peptide-pulsed APCs; assay type: cell-based, murine; conditions: for maximal IL-2 response (high / medium / low): transduced CD8+ 42F3 cells, among CD8-dependent agonists; for IL-2 agonist character (in words): titrated IL-2 response in CD8+ 42F3 T cells
Summary of the method: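 Murine 58−/− hybridoma (TCRα−β−) expressing CD8αβ, retrovirally transduced with 42F3 TCR, co-cultured 1:1 with LM1.8-L^dW97R APCs (5x10⁴ cells; grown in RPMI/10% FBS) and titrated peptide for 20 h at 37°C. Peptide stocks were 50mM in DMSO, diluted in RPMI. IL-2 in supernatants was measured by HRP-colorimetric ELISA. EC50 and Emax came from the titration curves.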

42F3 TCR
Kd [1]: 10000 nM
koff [1]: > 0.5 s⁻¹
Kd [2]: 2000 nM
koff [2]: 0.0579 s⁻¹
kon [2]: 31400 M⁻¹ s⁻¹
koff [3]: 0.0579 s⁻¹
kon [3]: 495000 M⁻¹ s⁻¹
koff [4]: 0.0668 s⁻¹
Kd [5]: 1000 nM
koff [5]: 0.197 s⁻¹
Kd [6]: 700 nM
koff [6]: 0.166 s⁻¹
kon [6]: 58600 M⁻¹ s⁻¹

FLSPFWFDI [p5E8]
maximal IL-2 response (high / medium / low) (CD8+ 42F3 T cells): high

MPAGRPWDL [pCPE3]
IL-2 agonist character (in words) (CD8+ 42F3 T cells): weak agonist; also recorded: partial agonist

SPAPRPLDL [pCPC5]
IL-2 agonist character (in words) (CD8+ 42F3 T cells): partial IL-2 responses; also recorded: partial agonist

VPYMAEFGM [pCPA12]
IL-2 agonist character (in words) (CD8+ 42F3 T cells): partial IL-2 responses; also recorded: partial agonist
maximal IL-2 response (high / medium / low) (CD8+ 42F3 T cells): medium
